# In paper PMC7415440 (Drug Design, Development and Therapy, 2020):
# Experiments:
# [1] = Single ascending dose; type: in vivo, human; details: for Tmax: max]
# In short: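 Single 0.5 h iv infusion in saline. Plasma sampled predose to 48 h, stored −70°C; urine collected in intervals to 24 h with volumes. Validated HPLC-MS/MS, deuterated internal standard, positive ESI MRM m/z 344.3→201.2. Plasma range 1–3000 or 10–30,000 ng/mL and urine 5–15,000 or 50–150,000 ng/mL, by dose group. Noncompartmental analysis on actual times; AUCinf = AUClast + Clast/λz; CLR = Ae/AUClast.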
# [2] = Multiple ascending dose; type: in vivo, human
# In short: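 Seven 1 h iv saline infusions every 12 h. Plasma sampled to 12 h after the first dose, predose at 60 and 72 h, then to 96 h; urine collected in 4–12 h intervals after the first and last doses. HPLC-MS/MS with deuterated internal standard; plasma range 10–30,000 ng/mL, urine 50–150,000 ng/mL. Noncompartmental analysis on actual sampling times; AUCτ by trapezoidal rule; CLR as Ae/AUClast.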
# [3] = tested on: stroke animal model; details: ref unpublished data on file, Jeil Pharma, Seoul, Korea; cited from earlier work
# [4] = tested on: regulatory T cells (Tregs) in peripheral blood mononuclear cells (PBMCs); details: PBMCs incubated for 24 h with high-dose JPI-289; cited from earlier work
# [5] = single iv 35 mg over 0.5 h, n=6, mean (SD)
# [6] = single iv 75 mg over 0.5 h, n=6, mean (SD)
# [7] = single iv 150 mg over 0.5 h, n=6, mean (SD)
# [8] = single iv 300 mg over 0.5 h, n=6, mean (SD)
# [9] = single iv 600 mg over 0.5 h, n=6, mean (SD)
# [10] = single iv, all doses 35-600 mg, Total n=30, mean (SD)
# [11] = multiple iv 150 mg over 1 h every 12 h x7, n=6, mean (SD)
# [12] = multiple iv 300 mg over 1 h every 12 h x7, n=6, mean (SD)
# [13] = multiple iv 450 mg over 1 h every 12 h x7, n=6, mean (SD)
# [14] = multiple iv, all doses 150-450 mg, Total n=18, mean (SD)
smiles,measurement,setting,value
CCOc1cc(CN2CCOCC2)cc2[nH]c(=O)c3c(c12)NCCC3.Cl.Cl.O.O [JPI-289],AUCinf,[1]; [5],665.50 (149.62) ng·h/mL
same,AUCinf/dose,[1]; [5],19.01 (4.28) ng·h/mL/mg
same,AUClast,[1]; [5],658.82 (148.39) ng·h/mL
same,Ae (amount of unchanged drug in urine),[1]; [5],0.56 (0.22) mg
same,CL,[1]; [5],54.88 (12.54) L/h
same,CLR (renal clearance),[1]; [5],0.84 (0.28) L/h
same,Cmax,[1]; [5],422.72 (102.10) ng/mL
same,Cmax/dose,[1]; [5],12.08 (2.92) ng/mL/mg
same,"Vd,ss",[1]; [5],101.33 (26.74) L
same,Vz,[1]; [5],160.73 (42.91) L
same,t1/2z,[1]; [5],2.18 (1.01) h
same,Tmax,"[1]; single iv 35 mg over 0.5 h, n=6, median [min","0.47 [0.33, 0.50] h"
same,AUCinf,[1]; [6],1947.57 (366.92) ng·h/mL
same,AUCinf/dose,[1]; [6],25.97 (4.89) ng·h/mL/mg
same,AUClast,[1]; [6],1940.45 (367.40) ng·h/mL
same,Ae (amount of unchanged drug in urine),[1]; [6],1.74 (0.71) mg
same,CL,[1]; [6],39.77 (8.07) L/h
same,CLR (renal clearance),[1]; [6],0.88 (0.26) L/h
same,Cmax,[1]; [6],1197.77 (173.37) ng/mL
same,Cmax/dose,[1]; [6],15.97 (2.31) ng/mL/mg
same,"Vd,ss",[1]; [6],91.18 (17.49) L
same,Vz,[1]; [6],183.32 (61.92) L
same,t1/2z,[1]; [6],3.21 (0.81) h
same,Tmax,"[1]; single iv 75 mg over 0.5 h, n=6, median [min","0.48 [0.33, 0.52] h"
same,AUCinf,[1]; [7],6057.90 (1533.04) ng·h/mL
same,AUCinf/dose,[1]; [7],40.39 (10.22) ng·h/mL/mg
same,AUClast,[1]; [7],6029.78 (1520.32) ng·h/mL
same,Ae (amount of unchanged drug in urine),[1]; [7],5.31 (1.49) mg
same,CL,[1]; [7],26.41 (8.03) L/h
same,CLR (renal clearance),[1]; [7],0.89 (0.21) L/h
same,Cmax,[1]; [7],2481.05 (502.31) ng/mL
same,Cmax/dose,[1]; [7],16.54 (3.35) ng/mL/mg
same,"Vd,ss",[1]; [7],85.17 (15.31) L
same,Vz,[1]; [7],118.12 (34.25) L
same,t1/2z,[1]; [7],3.12 (0.40) h
same,Tmax,"[1]; single iv 150 mg over 0.5 h, n=6, median [min","0.48 [0.43, 0.50] h"
same,AUCinf,[1]; [8],"10,061.82 (3690.15) ng·h/mL"
same,AUCinf/dose,[1]; [8],33.54 (12.30) ng·h/mL/mg
same,AUClast,[1]; [8],9786.58 (3534.51) ng·h/mL
same,Ae (amount of unchanged drug in urine),[1]; [8],8.37 (3.65) mg
same,CL,[1]; [8],34.28 (15.06) L/h
same,CLR (renal clearance),[1]; [8],0.91 (0.45) L/h
same,Cmax,[1]; [8],4842.02 (1202.57) ng/mL
same,Cmax/dose,[1]; [8],16.14 (4.01) ng/mL/mg
same,"Vd,ss",[1]; [8],92.52 (15.20) L
same,Vz,[1]; [8],124.50 (30.65) L
same,t1/2z,[1]; [8],2.73 (0.76) h
same,Tmax,"[1]; single iv 300 mg over 0.5 h, n=6, median [min","0.48 [0.17, 0.50] h"
same,AUCinf,[1]; [9],"32,228.35 (11,796.05) ng·h/mL"
same,AUCinf/dose,[1]; [9],53.71 (19.66) ng·h/mL/mg
same,AUClast,[1]; [9],"32,066.88 (11,725.80) ng·h/mL"
same,Ae (amount of unchanged drug in urine),[1]; [9],25.32 (6.50) mg
same,CL,[1]; [9],21.34 (9.69) L/h
same,CLR (renal clearance),[1]; [9],0.84 (0.20) L/h
same,Cmax,[1]; [9],"10,381.25 (2097.17) ng/mL"
same,Cmax/dose,[1]; [9],17.30 (3.50) ng/mL/mg
same,"Vd,ss",[1]; [9],73.01 (13.20) L
same,Vz,[1]; [9],81.46 (16.60) L
same,t1/2z,[1]; [9],2.88 (0.72) h
same,Tmax,"[1]; single iv 600 mg over 0.5 h, n=6, median [min","0.50 [0.48, 0.52] h"
same,AUCinf,[1]; [10],"10,192.23 (12,791.37) ng·h/mL"
same,AUCinf/dose,[1]; [10],34.52 (16.32) ng·h/mL/mg
same,AUClast,[1]; [10],"10,096.50 (12,719.54) ng·h/mL"
same,Ae (amount of unchanged drug in urine),[1]; [10],8.26 (9.65) mg
same,CL,[1]; [10],35.33 (15.66) L/h
same,CLR (renal clearance),[1]; [10],0.87 (0.27) L/h
same,Cmax,[1]; [10],3864.96 (3789.52) ng/mL
same,Cmax/dose,[1]; [10],15.61 (3.55) ng/mL/mg
same,"Vd,ss",[1]; [10],88.64 (19.42) L
same,Vz,[1]; [10],133.63 (51.80) L
same,t1/2z,[1]; [10],2.83 (0.80) h
same,Tmax,"[1]; single iv, all doses 35-600 mg, Total n=30, median [min","0.48 [0.17, 0.52] h"
same,"AUCτ,1st dose",[2]; [11],4766.06 (878.28) ng·h/mL
same,"AUCτ,ss",[2]; [11],7696.21 (1157.59) ng·h/mL
same,"Ae,1st dose",[2]; [11],3.98 (1.21) mg
same,"Ae,last dose",[2]; [11],5.48 (1.64) mg
same,"CLR,1st dose",[2]; [11],0.84 (0.21) L/h
same,"CLR,last dose",[2]; [11],0.73 (0.24) L/h
same,CLss,[2]; [11],19.91 (3.37) L/h
same,"Cav,ss",[2]; [11],641.35 (96.47) ng/mL
same,"Cmax,1st dose",[2]; [11],1728.17 (353.61) ng/mL
same,"Cmax,ss",[2]; [11],2023.47 (460.41) ng/mL
same,Observed AI (accumulation index),[2]; [11],1.64 (0.21)
same,"Vd,ss",[2]; [11],112.20 (31.78) L
same,Vz,[2]; [11],85.65 (17.01) L
same,"t1/2,eff",[2]; [11],1.88 (0.13) L
same,t1/2z,[2]; [11],2.44 h
same,"AUCτ,1st dose",[2]; [12],"14,809.79 (2793.29) ng·h/mL"
same,"AUCτ,ss",[2]; [12],"22,608.80 (5198.68) ng·h/mL"
same,"Ae,1st dose",[2]; [12],11.74 (3.77) mg
same,"Ae,last dose",[2]; [12],13.87 (5.36) mg
same,"CLR,1st dose",[2]; [12],0.80 (0.25) L/h
same,"CLR,last dose",[2]; [12],0.61 (0.14) L/h
same,CLss,[2]; [12],13.95 (3.63) L/h
same,"Cav,ss",[2]; [12],1884.07 (433.23) ng/mL
same,"Cmax,1st dose",[2]; [12],4747.25 (798.21) ng/mL
same,"Cmax,ss",[2]; [12],5658.20 (804.71) ng/mL
same,Observed AI (accumulation index),[2]; [12],1.52 (0.22)
same,"Vd,ss",[2]; [12],74.92 (11.18) L
same,Vz,[2]; [12],67.95 (11.04) L
same,"t1/2,eff",[2]; [12],2.46 (0.67) L
same,t1/2z,[2]; [12],2.74 h
same,"AUCτ,1st dose",[2]; [13],"28,278.07 (6412.76) ng·h/mL"
same,"AUCτ,ss",[2]; [13],"50,840.74 (19,417.91) ng·h/mL"
same,"Ae,1st dose",[2]; [13],25.66 (5.03) mg
same,"Ae,last dose",[2]; [13],40.71 (20.87) mg
same,"CLR,1st dose",[2]; [13],0.92 (0.16) L/h
same,"CLR,last dose",[2]; [13],0.77 (0.22) L/h
same,CLss,[2]; [13],9.78 (3.11) L/h
same,"Cav,ss",[2]; [13],4236.73 (1618.16) ng/mL
same,"Cmax,1st dose",[2]; [13],8070.98 (1320.10) ng/mL
same,"Cmax,ss",[2]; [13],"11,921.28 (1655.56) ng/mL"
same,Observed AI (accumulation index),[2]; [13],1.76 (0.28)
same,"Vd,ss",[2]; [13],72.06 (8.72) L
same,Vz,[2]; [13],63.02 (8.23) L
same,"t1/2,eff",[2]; [13],3.05 (0.97) L
same,t1/2z,[2]; [13],3.5 h
same,"AUCτ,1st dose",[2]; [14],"15,951.31 (10,623.66) ng·h/mL"
same,"AUCτ,ss",[2]; [14],"27,048.58 (21,404.87) ng·h/mL"
same,"Ae,1st dose",[2]; [14],13.79 (9.86) mg
same,"Ae,last dose",[2]; [14],20.02 (19.40) mg
same,"CLR,1st dose",[2]; [14],0.85 (0.20) L/h
same,"CLR,last dose",[2]; [14],0.70 (0.21) L/h
same,CLss,[2]; [14],14.54 (5.33) L/h
same,"Cav,ss",[2]; [14],2254.05 (1783.74) ng/mL
same,"Cmax,1st dose",[2]; [14],4848.80 (2800.32) ng/mL
same,"Cmax,ss",[2]; [14],6534.32 (4330.54) ng/mL
same,Observed AI (accumulation index),[2]; [14],1.64 (0.24)
same,"Vd,ss",[2]; [14],86.39 (26.65) L
same,Vz,[2]; [14],72.21 (15.52) L
same,"t1/2,eff",[2]; [14],2.46 (0.81) L
same,t1/2z,[2]; [14],2.89 h
same,time after stroke onset at which treatment showed efficacy,[3],more than 10 h
same,proportions of regulatory T cells (Tregs),[4],can be increased
